This note sets out measurements from ChEMBL document CHEMBL3808283, “Biological Characterization and in Vivo Assessment of the Activity of a New Synthetic Macrocyclic Antifungal Compound” (J Med Chem, 2016).

Broadly, the MIC is the least concentration at which growth counts as inhibited. A high value points to a need for much substance.

In brackets after ≈: the same amount, converted by molar mass. Activity calls are given as the source filed them. The rule behind the calls is not given here.

For assay [1], the system named is Candida albicans. As to the kind of experiment: Upregulation of orf19.2726 gene expression in Candida albicans SC5314 at 3 uM after 15 mins by microarray method relative to control. In kind it is functional. The method, boiled down:
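Log-phase cultures in liquid YEPD were exposed to 3 µM compound (final) for 15 or 45 min, with untreated controls sampled at the same times, in three biological replicates. Total RNA was extracted by glass-bead/phenol-chloroform disruption and integrity-checked. One-color Cy3-labelled cRNA (600 ng) was hybridized for 17 h at 65 °C to 8 × 15K arrays, and fold change was taken versus control.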

The subject of assay [2] is Candida albicans. As to the kind of experiment: Upregulation of LCB4 gene expression in Candida albicans SC5314 at 3 uM after 15 mins by microarray method relative to control. In kind it is functional. The method, boiled down:
(§1)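 Log-phase C. albicans SC5314 in liquid YEPD exposed to 3 µM final for 15 or 45 min; untreated controls taken at the same time points. Three biological replicates. RNA extracted by glass-bead/phenol-chloroform method and integrity checked. One-color Cy3-labeled cRNA (600 ng) hybridized 17 h at 65 °C to 8 × 15K arrays. Expression expressed as fold change versus control.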

Assay [3] deals with Candida tropicalis. Put plainly: Ratio of MIC at 24 hrs to MIC at 48 hrs for Candida tropicalis 86E. In kind it is functional. The method, boiled down: (§2)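 MICs by EUCAST broth microdilution, with the update for non-fermenting yeasts, incubated at 37 °C. Read at 24, 48 and 72 h as the lowest concentration preventing visible growth.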
Assay [4] deals with Candida albicans. As to the kind of experiment: Upregulation of orf19.1438 gene expression in Candida albicans SC5314 at 3 uM after 15 mins by microarray method relative to control. The format is functional. The method, boiled down: as §1
Assay [5] deals with Candida tropicalis. As to the kind of experiment: Antifungal activity against Candida tropicalis 86E measured at 48 hrs by broth dilution assay. In kind it is functional. The method, boiled down:
(§3)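 EUCAST broth microdilution, including the update for non-fermenting yeasts (Cryptococcus, Geotrichum), on clinical and reference yeast isolates. Incubated at 37 °C and read at 24, 48 and 72 h. MIC taken as the lowest concentration with no visible growth. For Cryptococcus and Geotrichum, MICs were read only once growth was visible in the control row.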

Assay [6] deals with Pichia kudriavzevii. As to the kind of experiment: Antifungal activity against Candida krusei ATCC 14243 measured at 24 hrs by broth dilution assay. The format is functional. The following applies: ATCC 14243, 24 h. The method, boiled down:
as §3
(In general: Dilution methods test growth across graded concentrations, often in twofold steps.)

Assay [7] concerns Candida parapsilosis. Put plainly: Ratio of MIC at 24 hrs to MIC at 48 hrs for Candida parapsilosis 64E. In kind it is functional. The method, boiled down: as §2
In assay [8] the test system is Candida albicans. As to the kind of experiment: Upregulation of TAC1 gene expression in Candida albicans SC5314 at 3 uM after 45 mins by microarray method relative to control. The format is functional. The method, boiled down:
as §1

In assay [9] the test system is Pichia kudriavzevii. Put plainly: Antifungal activity against Candida krusei ATCC 14243 measured at 72 hrs by broth dilution assay. In kind it is functional. The following applies: ATCC 14243, 72 h. The method, boiled down:
as §3

The test system of assay [10] is Candida albicans. As to the kind of experiment: Upregulation of ARE2 gene expression in Candida albicans SC5314 at 3 uM after 45 mins by microarray method relative to control. The format is functional. The method, boiled down: as §1
For another assay, the system named is Magnusiomyces capitatus. As to the kind of experiment: Antifungal activity against Geotrichum capitatum up to 96 hrs by broth dilution assay. In kind it is functional.
The test system of assay [11] is Candida parapsilosis. Put plainly: Antifungal activity against Candida parapsilosis 81E measured at 24 hrs by broth dilution assay. The format is functional. As to conditions: Lodderomyces parapsilosis. The method, boiled down: as §3
Assay [12] deals with Candida albicans. Put plainly: Antifungal activity against Candida albicans ATCC 60193 up to 96 hrs by broth dilution assay. In kind it is functional.
The test system of assay [13] is Candida parapsilosis. As to the kind of experiment: Antifungal activity against Candida parapsilosis 81E measured at 48 hrs by broth dilution assay. The format is functional. As to conditions: Lodderomyces parapsilosis. The method, boiled down: as §3
Assay [14] deals with Candida albicans. Put plainly: Upregulation of FCR1 gene expression in Candida albicans SC5314 at 3 uM after 45 mins by microarray method relative to control. In kind it is functional. The method, boiled down: as §1
In assay [15] the test system is Candida albicans. Put plainly: Antifungal activity against Candida albicans 53T measured at 48 hrs by broth dilution assay. The format is functional. The method, boiled down:
as §3

Assay [16] concerns Candida albicans. As to the kind of experiment: Upregulation of CDR1 gene expression in Candida albicans SC5314 at 3 uM after 15 to 45 mins by qRT-PCR method. In kind it is functional, organism-based. The method, boiled down:
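Log-phase C. albicans treated at 3 µM. RNA extracted with glass-bead disruption, then DNase-treated (10 µg per preparation). Target gene CT values were normalized to an endogenous reference. Fold change calculated as mean normalized expression of samples relative to a selected control.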
In general terms: In qPCR the cycle at which signal appears reflects the starting amount.

Assay [17] deals with Candida albicans. As to the kind of experiment: Upregulation of ERG2 gene expression in Candida albicans SC5314 at 3 uM after 15 mins by microarray method relative to control. The format is functional. The method, boiled down: as §1
Assay [18] has as its system Candida albicans. Put plainly: Upregulation of CDR2 gene expression in Candida albicans SC5314 at 3 uM after 15 mins by microarray method relative to control. In kind it is functional. The method, boiled down: as §1
The subject of assay [19] is Candida tropicalis. As to the kind of experiment: Antifungal activity against Candida tropicalis 86E measured at 24 hrs by broth dilution assay. The format is functional. The method, boiled down: as §3

Consider `C/C=C/CNC(=N)NCCCCCCCCN1CCCCCCCCNC(=N)NC1=O`, for which the “fold change (FC)” value with Candida albicans [1] was 5.86; in the assay with Candida albicans [2] it was 2.04; in the assay with Candida albicans [4], 6.13; in the assay on Candida albicans [8] it was 3.38; in the assay with Candida albicans [10] it was 2.88; with Candida albicans [14], 5.88. Also, the results for the “fold change (FC)” value in the assay on Candida albicans [17] and in the assay with Candida albicans [18] were 2.61 and 71.84, respectively. In addition, the Ratio in the assay with Candida tropicalis [3] and in the assay with Candida parapsilosis [7] was 2 in each case. For the same molecule, the MIC in the assay on Candida tropicalis [5] was 5 µM (≈ 2.18 µg/mL); in the assay on Pichia kudriavzevii [6], 10 µM (≈ 4.36 µg/mL); in the assay with Pichia kudriavzevii [9], 80 µM (≈ 34.9 µg/mL); against Candida parapsilosis [11] it was 20 µM (≈ 8.71 µg/mL); against Candida parapsilosis [13], 40 µM (≈ 17.4 µg/mL); against Candida albicans [15], 5 µM (≈ 2.18 µg/mL). For the same molecule, the lowest concentration to inhibit growth against Candida tropicalis [19] (MIC) was 2.5 µM (≈ 1.09 µg/mL). The outcome with Magnusiomyces capitatus, in the assay with Candida albicans [12] and in the assay with Candida albicans [16] was Active.
